For assay [1], the system named is Escherichia coli. As to the kind of experiment: Antibacterial activity against efflux pump lacking/recombinant OM pore producing Escherichia coli incubated for 24 hrs by twofold serial dilution method. The class given is functional. In outline:
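E. coli efflux-knockout/hyperporinated strain grown in M9 medium with 50 mM MOPS (pH 7.2) and 0.2% xylose. OM pore induced with 0.1% arabinose. Compounds come from 10 mM DMSO stocks and are twofold serially diluted in 96-well plates.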

Assay [2] relates to Escherichia coli. The assay can be described thus: Antibacterial activity against Escherichia coli SQ110 DTC G2032A incubated for 24 hrs by twofold serial dilution method. The class given is functional. In outline: (§1)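 E. coli SQDTC (TolC-deficient, single rRNA operon) carrying LZD-resistant 23S rRNA substitutions. Compounds come from 10 mM DMSO stocks and are twofold serially diluted in 96-well plates.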

For assay [3], the system named is Pseudomonas aeruginosa. The assay can be described thus: Antibacterial activity against wild type Pseudomonas aeruginosa assessed as inhibition of bacterial growth. The class given is functional, organism-based.
Assay [4] relates to Pseudomonas aeruginosa. As to the kind of experiment: Antibacterial activity against efflux pump lacking Pseudomonas aeruginosa assessed as inhibition of bacterial growth. The class given is functional, organism-based.
Assay [5] relates to Acinetobacter baumannii. As to the kind of experiment: Antibacterial activity against wild type Acinetobacter baumannii assessed as inhibition of bacterial growth. The class given is functional, organism-based.
For assay [6], the system named is Escherichia coli. The assay can be described thus: Antibacterial activity against efflux pump lacking/recombinant OM pore producing Escherichia coli assessed as inhibition of bacterial growth. The format is functional, organism-based.
Assay [7] relates to Acinetobacter baumannii. As to the kind of experiment: Antibacterial activity against efflux pump lacking/recombinant OM pore producing Acinetobacter baumannii incubated for 24 hrs by twofold serial dilution method. The class given is functional. In outline:
(§2)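 MICs by twofold serial dilution in 96-well plates from 10 mM DMSO stocks. Cultures grown in the indicated media; for E. coli, A. baumannii and P. aeruginosa, inducers were 0.1% arabinose, 1% arabinose and 0.1 mM IPTG respectively.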

Assay [8] concerns Escherichia coli. As to the kind of experiment: Antibacterial activity against efflux pump lacking Escherichia coli assessed as inhibition of bacterial growth. The class given is functional, organism-based.
For the next assay, the system named is Staphylococcus aureus. The assay can be described thus: Antibacterial activity against Staphylococcus aureus ATCC 25923 incubated for 24 hrs by twofold serial dilution method. The class given is functional. In outline:
as §2

In assay [9] the test system is Pseudomonas aeruginosa. The assay can be described thus: Antibacterial activity against efflux pump lacking/recombinant OM pore producing Pseudomonas aeruginosa incubated for 24 hrs by twofold serial dilution method. The format is functional. Put shortly: as §2
Assay [10] relates to Escherichia coli. The assay can be described thus: Antibacterial activity against recombinant OM pore producing Escherichia coli assessed as inhibition of bacterial growth. The format is functional, organism-based.
Assay [11] relates to Acinetobacter baumannii. The assay can be described thus: Antibacterial activity against efflux pump lacking Acinetobacter baumannii assessed as inhibition of bacterial growth. The class given is functional, organism-based.
Assay [12] deals with Escherichia coli. The assay can be described thus: Antibacterial activity against Escherichia coli SQ110 DTC incubated for 24 hrs by twofold serial dilution method. The class given is functional. In outline:
as §2

Assay [13] concerns Escherichia coli. As to the kind of experiment: Antibacterial activity against Escherichia coli SQ110 incubated for 24 hrs by twofold serial dilution method. The class given is functional. In outline: as §2
The test system of assay [14] is Escherichia coli. The assay can be described thus: Antibacterial activity against Escherichia coli SQ110 DTC C2610A incubated for 24 hrs by twofold serial dilution method. The format is functional. In outline:
as §1

Assay [15] relates to Pseudomonas aeruginosa. The assay can be described thus: Antibacterial activity against efflux pump lacking/recombinant OM pore producing Pseudomonas aeruginosa assessed as inhibition of bacterial growth. The format is functional, organism-based.
The test system of assay [16] is Escherichia coli. The assay can be described thus: Antibacterial activity against wild type Escherichia coli assessed as inhibition of bacterial growth. The class given is functional, organism-based.
Assay [17] relates to Acinetobacter baumannii. As to the kind of experiment: Antibacterial activity against recombinant OM pore producing Acinetobacter baumannii assessed as inhibition of bacterial growth. The class given is functional, organism-based.
Assay [18] relates to Pseudomonas aeruginosa. The assay can be described thus: Antibacterial activity against recombinant OM pore producing Pseudomonas aeruginosa assessed as inhibition of bacterial growth. The format is functional, organism-based.
Assay [19] concerns Acinetobacter baumannii. As to the kind of experiment: Antibacterial activity against efflux pump lacking/recombinant OM pore producing Acinetobacter baumannii assessed as inhibition of bacterial growth. The class given is functional, organism-based.
Assay [20] deals with Klebsiella pneumoniae. The assay can be described thus: Antibacterial activity against multidrug resistant Klebsiella pneumoniae ATCC43816 assessed as inhibition of bacterial growth incubated for 24 hrs in MHI medium by twofold serial dilution method. The settings on record: ATCC43816, 24 h.
Another assay has as its system Klebsiella aerogenes. As to the kind of experiment: Antibacterial activity against multidrug resistant Klebsiella aerogenes ATCC13048 assessed as inhibition of bacterial growth incubated for 24 hrs in M9-MOPS medium by twofold serial dilution method. The format is functional.
Assay [21] has as its system Acinetobacter baumannii. The assay can be described thus: Antibacterial activity against multidrug resistant Acinetobacter baumannii AYE assessed as inhibition of bacterial growth incubated for 24 hrs in MHI medium by twofold serial dilution method. The class given is functional.
Assay [22] deals with Acinetobacter baumannii. The assay can be described thus: Antibacterial activity against multidrug resistant Acinetobacter baumannii Ab5075 assessed as inhibition of bacterial growth incubated for 24 hrs in MHI medium by twofold serial dilution method. The format is functional.
Assay [23] relates to Acinetobacter baumannii. The assay can be described thus: Antibacterial activity against multidrug resistant Acinetobacter baumannii AYE assessed as inhibition of bacterial growth incubated for 24 hrs in M9-MOPS medium by twofold serial dilution method. The class given is functional.
The subject of assay [24] is Klebsiella pneumoniae. The assay can be described thus: Antibacterial activity against multidrug resistant Klebsiella pneumoniae ATCC13883 assessed as inhibition of bacterial growth incubated for 24 hrs in MHI medium by twofold serial dilution method. The class given is functional.
The subject of assay [25] is Acinetobacter baumannii. The assay can be described thus: Antibacterial activity against multidrug resistant Acinetobacter baumannii Ab5075 assessed as inhibition of bacterial growth incubated for 24 hrs in M9-MOPS medium by twofold serial dilution method. The class given is functional.
In assay [26] the test system is Pseudomonas aeruginosa. The assay can be described thus: Antibacterial activity against multidrug resistant Pseudomonas aeruginosa BAA 2108 assessed as inhibition of bacterial growth incubated for 24 hrs in MHI medium by twofold serial dilution method. The format is functional.
The subject of assay [27] is Pseudomonas aeruginosa. As to the kind of experiment: Antibacterial activity against multidrug resistant Pseudomonas aeruginosa BAA 2109 assessed as inhibition of bacterial growth incubated for 24 hrs in […] medium by twofold serial dilution method. The class given is functional.
Assay [28] concerns Klebsiella pneumoniae. The assay can be described thus: Antibacterial activity against multidrug resistant Klebsiella pneumoniae ATCC43816 assessed as inhibition of bacterial growth incubated for 24 hrs in MHI medium by twofold serial dilution method. The class given is functional.
The test system of assay [29] is Klebsiella pneumoniae. The assay can be described thus: Antibacterial activity against multidrug resistant Klebsiella pneumoniae ATCC13883 assessed as inhibition of bacterial growth incubated for 24 hrs in M9-MOPS medium by twofold serial dilution method. The format is functional.
For assay [30], the system named is Pseudomonas aeruginosa. The assay can be described thus: Antibacterial activity against multidrug resistant Pseudomonas aeruginosa BAA 2108 assessed as inhibition of bacterial growth incubated for 24 hrs in M9-MOPS medium by twofold serial dilution method. The format is functional.
Assay [31] deals with Pseudomonas aeruginosa. As to the kind of experiment: Antibacterial activity against multidrug resistant Pseudomonas aeruginosa BAA 2109 assessed as inhibition of bacterial growth incubated for 24 hrs in MHI medium by twofold serial dilution method. The format is functional.
The subject of assay [32] is Klebsiella pneumoniae. As to the kind of experiment: Antibacterial activity against multidrug resistant Klebsiella pneumoniae ATCC43816 assessed as inhibition of bacterial growth incubated for 24 hrs in M9-MOPS medium by twofold serial dilution method. The class given is functional.

≈ marks a conversion by molar mass, not a printed value.

Results on 4 compounds are retold here after ChEMBL document CHEMBL5104202, “Structure-Uptake Relationship Studies of Oxazolidinones in Gram-Negative ESKAPE Pathogens” (J Med Chem, 2022).

Turning to `O=C1O[C@@H](CO)CN1c1ccc(-c2ccc(CO)cc2)c(F)c1`, the MIC in the assay with Escherichia coli [1] was 25 µM; in the assay with Escherichia coli [2], 50 µM (≈ 15.9 µg/mL); with Acinetobacter baumannii [7], 12.5 µM; in the assay on Staphylococcus aureus it was 1.56 µM (≈ 0.495 µg/mL); in the assay with Pseudomonas aeruginosa [9] it was 6.25 µM; in the assay with Escherichia coli [12], 12.5 µM (≈ 3.97 µg/mL). For the same compound, the MIC in the assay on Escherichia coli [13] was above 100 µM; in the assay on Escherichia coli [14], 25 µM (≈ 7.93 µg/mL). Further, the IC50 in the assay with Pseudomonas aeruginosa [3] is above 100 µM; with Pseudomonas aeruginosa [4], 5.3 µM; in the assay with Acinetobacter baumannii [5], 45.3 µM; in the assay with Escherichia coli [6], 3.7 µM; in the assay with Escherichia coli [8] it was 3.9 µM; in the assay on Escherichia coli [10] it was 17.6 µM. Moreover, the IC50 with Acinetobacter baumannii [11] is 4.4 µM; in the assay on Pseudomonas aeruginosa [15] it was 5.5 µM; with Escherichia coli [16], 67.9 µM; with Acinetobacter baumannii [17], 5.7 µM; in the assay on Pseudomonas aeruginosa [18], above 100 µM; in the assay on Acinetobacter baumannii [19], 4.6 µM.
In the case of `O=C(O)c1ccc(-c2ccc(N3C[C@H](CO)OC3=O)cc2F)cc1`, the MIC was 12.5 µM in the assay on Escherichia coli [1]; 50 µM (≈ 16.6 µg/mL) against Escherichia coli [2]; 50 µM in the assay with Acinetobacter baumannii [7]; 6.25 µM (≈ 2.07 µg/mL) in the assay with Staphylococcus aureus; above 100 µM in the assay on Pseudomonas aeruginosa [9]; 25 µM (≈ 8.28 µg/mL) against Escherichia coli [12]. Besides, the MIC against Escherichia coli [13] is above 100 µM; with Escherichia coli [14] it was 25 µM (≈ 8.28 µg/mL). The IC50 in the assay with Pseudomonas aeruginosa [3] is above 100 µM; in the assay with Pseudomonas aeruginosa [4] it was above 100 µM; with Acinetobacter baumannii [5] it was above 100 µM; in the assay with Escherichia coli [6], 2.6 µM; in the assay on Escherichia coli [8], 54 µM; in the assay on Escherichia coli [10], above 100 µM. For the same compound, the IC50 with Acinetobacter baumannii [11] was 12.8 µM; with Pseudomonas aeruginosa [15], 8.9 µM; with Escherichia coli [16], above 100 µM; with Acinetobacter baumannii [17], 55.5 µM; in the assay with Pseudomonas aeruginosa [18] it was above 100 µM; with Acinetobacter baumannii [19] it was 10.2 µM.
Turning to `O=C1O[C@@H](CO)CN1c1ccc(-c2cccc(CO)c2)c(F)c1`, the IC50 in the assay on Pseudomonas aeruginosa [3] was above 100 µM; in the assay on Pseudomonas aeruginosa [4], 15.5 µM; in the assay on Acinetobacter baumannii [5] it was 45.8 µM; in the assay with Escherichia coli [6], 2 µM; in the assay on Escherichia coli [8] it was 1.5 µM; in the assay with Escherichia coli [10] it was 1.5 µM. The IC50 in the assay on Acinetobacter baumannii [11] was 5.4 µM; in the assay on Pseudomonas aeruginosa [15], 13 µM; in the assay with Escherichia coli [16], 66.9 µM; in the assay with Acinetobacter baumannii [17], 10.8 µM; with Pseudomonas aeruginosa [18], above 100 µM; in the assay with Acinetobacter baumannii [19], 7.6 µM. The MIC in the assay with Klebsiella pneumoniae [20] is above 200 µM; in the assay with Klebsiella aerogenes, above 200 µM; in the assay with Acinetobacter baumannii [21] it was above 200 µM; in the assay with Acinetobacter baumannii [22], above 200 µM; in the assay on Acinetobacter baumannii [23] it was 200 µM (≈ 63.5 µg/mL); in the assay with Klebsiella pneumoniae [24] it was above 200 µM. The MIC in the assay with Acinetobacter baumannii [25] is 200 µM (≈ 63.5 µg/mL); in the assay with Pseudomonas aeruginosa [26] it was above 200 µM; in the assay with Pseudomonas aeruginosa [27], above 200 µM; in the assay with Klebsiella pneumoniae [28], above 200 µM; with Klebsiella pneumoniae [29] it was 200 µM (≈ 63.5 µg/mL); in the assay with Pseudomonas aeruginosa [30] it was above 200 µM. In addition, the MIC in the assay on Pseudomonas aeruginosa [31] and in the assay on Klebsiella pneumoniae [32] was above 200 µM in each case.
Turning to `C[n+]1ccc(-c2ccc(N3C[C@H](CO)OC3=O)cc2F)cc1`, the MIC with Escherichia coli [1] is above 100 µM; in the assay on Escherichia coli [2], above 100 µM; in the assay on Acinetobacter baumannii [7], above 100 µM; against Staphylococcus aureus, above 100 µM; in the assay on Pseudomonas aeruginosa [9] it was above 100 µM; in the assay on Escherichia coli [12] it was 50 µM. Moreover, the MIC in the assay on Escherichia coli [13] and in the assay on Escherichia coli [14] was 100 µM throughout. Moreover, the half-maximal inhibitory concentration (IC50) is above 100 µM in the assay with Pseudomonas aeruginosa [3]; 48.8 µM in the assay on Pseudomonas aeruginosa [4]; 59.4 µM with Acinetobacter baumannii [5]; 11 µM in the assay on Escherichia coli [6]; 10 µM in the assay with Escherichia coli [8]; 12.3 µM in the assay with Escherichia coli [10]. Besides, the IC50 in the assay with Acinetobacter baumannii [11] came to 23.3 µM; in the assay on Pseudomonas aeruginosa [15] it was 9.4 µM; in the assay with Escherichia coli [16], 13.5 µM; with Acinetobacter baumannii [17] it was 13.8 µM; with Pseudomonas aeruginosa [18], 59.7 µM; with Acinetobacter baumannii [19], 13.8 µM.

By MIC is commonly meant the lowest concentration that inhibits growth of the organism. A word on the IC50: it is the point on the concentration scale where inhibition reaches its midpoint.
